How the values were obtained:
[1] = test system: Rattus norvegicus; assay: Anticonvulsant activity in Wistar albino rat assessed as protection against maximal electroshock-induced electroconvulsive seizures at 10 mg/kg, po pretreated for 1 hr followed by maximal electroshock challenge relative to control; type: functional
Procedure, shortened: (§1)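 Adult male Wistar rats (150–250 g), six per group, dosed orally 10 mg/kg as suspension in 0.5% sodium carboxymethylcellulose; vehicle control. After 1 h, maximal electroshock of 150 mA for 0.2 s was given via corneal electrodes. Duration of hind limb extension was recorded, and its abolition or reduction was taken as the anticonvulsant index. Values are mean ± SEM, n = 6, analysed by one-way ANOVA with Dunnett's test.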

[2] = test system: Rattus norvegicus; assay: Anticonvulsant activity in Wistar albino rat assessed as protection against maximal electroshock-induced seizures by measuring duration of limb extension at 10 mg/kg, po pretreated for 1 hr followed by maximal electroshock challenge (reference value: 16 +/- 1 secs); type: functional; procedure, shortened: as §1
[3] = test system: Rattus norvegicus; assay: Anticonvulsant activity in Wistar albino rat assessed as protection against […] at 10 mg/kg, po pretreated for 1 hr followed by pentylenetetrazole challenge measured over 300 secs relative to control; type: functional
[4] = test system: Rattus norvegicus; assay: Anticonvulsant activity in Wistar albino rat assessed as protection against subcutaneous pentylenetetrazole-induced seizures by measuring latency period at 10 mg/kg, po pretreated for 1 hr followed by pentylenetetrazole challenge measured over 300 secs (reference value: 72 +/- 2 secs); type: functional
[5] = test system: Mus musculus; assay: Toxicity in Swiss albino mouse up to 100 mg/kg, po measured over 7 days; type: organism-based; parameters: dose 100 mg/kg, route oral; conditions: in vivo, 168 h
Procedure, shortened: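 Acute oral toxicity followed OECD-425. Swiss albino mice (18–20 g), 5 per group, were dosed orally at different levels and observed for death over seven days.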

[6] = test system: Rattus norvegicus; assay: Anticonvulsant activity in Wistar albino rat assessed as protection against maximal electroshock-induced electroconvulsive seizures at 30 mg/kg, po pretreated for 1 hr followed by maximal electroshock challenge relative to control; type: functional
[7] = test system: Rattus norvegicus; assay: Anticonvulsant activity in Wistar albino rat assessed as protection against maximal electroshock-induced seizures by measuring duration of limb extension at 30 mg/kg, po pretreated for 1 hr followed by maximal electroshock challenge (reference value: 16 +/- 1 secs); type: functional
[8] = test system: Rattus norvegicus; assay: Anticonvulsant activity in Wistar albino rat assessed as protection against subcutaneous pentylenetetrazole-induced mortality at 30 mg/kg, po pretreated for 1 hr followed by pentylenetetrazole challenge relative to control; type: functional
[9] = test system: Rattus norvegicus; assay: Anticonvulsant activity in Wistar albino rat assessed as protection against subcutaneous pentylenetetrazole-induced seizures by measuring latency period at 30 mg/kg, po pretreated for 1 hr followed by pentylenetetrazole challenge measured over 300 secs (reference value: 72 +/- 2 secs); type: functional
[10] = test system: Rattus norvegicus; assay: Anticonvulsant activity in Wistar albino rat assessed as protection against subcutaneous pentylenetetrazole-induced mortality at 5 mg/kg, ip pretreated for 1 hr followed by pentylenetetrazole challenge measured over 300 secs relative to control; type: functional; conditions: sc
[11] = test system: Rattus norvegicus; assay: Anticonvulsant activity in Wistar albino rat assessed as protection against subcutaneous pentylenetetrazole-induced seizures by measuring latency period at 5 mg/kg, ip pretreated for 1 hr followed by pentylenetetrazole challenge measured over 300 secs (reference value: 72 +/- 2 secs); type: functional

Row | Compound | Activity [1] [%] | Time [2] [s] | mortality at 10 mg/kg [3] [%] | Time [4] [s] | Activity [5] | Activity [6] [%] | Time [7] [s] | mortality at 30 mg/kg [8] [%] | Time [9] [s] | mortality at 5 mg/kg [10] [%] | Time [11] [s]
1 | CCOC(=O)C1=C(C)N(C(C(=O)OCC)C(=O)OCC)C(C)=C(C(=O)OCC)C1 | 41.6 | 9 | 0 | 192 | Non-toxic | – | – | – | – | – | –
2 | CCOC(=O)C(C(=O)OCC)N1C(C)=C(C(=O)OC)C(CCc2ccccc2)C(C(=O)OC)=C1C | 20.8 | 13 | 66.6 | >300 | Non-toxic | – | – | – | – | – | –
3 | CCOC(=O)C(C(=O)OCC)N1C(C)=C(C(=O)OC)C(Cc2ccccc2)C(C(=O)OC)=C1C | 14.5 | 14 | 33.3 | 285 | Non-toxic | – | – | – | – | – | –
4 | CCOC(=O)C(C(=O)OCC)N1C(C)=C(C(=O)OC)C(/C=C/c2ccccc2)C(C(=O)OC)=C1C | 41.6 | 9 | 100 | 268 | Non-toxic | – | – | – | – | – | –
5 | CCOC(=O)C1=C(C)N(C(C(=O)OCC)C(=O)OCC)C(C)=C(C(=O)OCC)C1c1ccccc1[N+](=O)[O-] | 22.9 | 12 | 0 | 230 | Non-toxic | – | – | – | – | – | –
6 | CCOC(=O)C1=C(C)N(C(C(=O)OCC)C(=O)OCC)C(C)=C(C(=O)OCC)C1c1ccccc1 | 16.6 | 13 | 0 | 283 | Non-toxic | – | – | – | – | – | –
7 | O=C1NC(=O)C(c2ccccc2)(c2ccccc2)N1 [PHENYTOIN] | – | – | – | – | – | 62.5 | 6 | – | – | – | –
8 | CCOC(=O)C(C(=O)OCC)N1C(C)=C(C(=O)OC)C(c2ccccc2)C(C(=O)OC)=C1C | 25 | 12 | 33.3 | >300 | Non-toxic | – | – | – | – | – | –
9 | CCOC(=O)C1=C(C)N(C(C(=O)OCC)C(=O)OCC)C(C)=C(C(=O)OCC)C1/C=C/c1ccc([N+](=O)[O-])cc1 | 50 | 8 | 0 | >300 | Non-toxic | – | – | – | – | – | –
10 | CCOC(=O)C(C(=O)OCC)N1C(C)=C(C(=O)OC)CC(C(=O)OC)=C1C | 14.5 | 13 | 0 | 126 | Non-toxic | – | – | – | – | – | –
11 | CCOC(=O)C1=C(C)N(C(C(=O)OCC)C(=O)OCC)C(C)=C(C(=O)OCC)C1CCc1ccccc1 | 8.3 | 15 | 33.3 | 246 | Non-toxic | – | – | – | – | – | –
12 | CCOC(=O)C(C(=O)OCC)N1C(C)=C(C(=O)OC)C(c2ccccc2[N+](=O)[O-])C(C(=O)OC)=C1C | 39.6 | 10 | 0 | 295 | Non-toxic | – | – | – | – | – | –
13 | COC(=O)C1=C(C)NC(C)=C(C(=O)OC)C1c1ccccc1[N+](=O)[O-] [NIFEDIPINE] | – | – | – | – | – | 56.8 | 7 | 33.3 | 215 | – | –
14 | CCOC(=O)C1=C(C)N(C(C(=O)OCC)C(=O)OCC)C(C)=C(C(=O)OCC)C1Cc1ccccc1 | 10.4 | 14 | 66.6 | 265 | Non-toxic | – | – | – | – | – | –
15 | CCOC(=O)C1=C(C)N(C(C(=O)OCC)C(=O)OCC)C(C)=C(C(=O)OCC)C1/C=C/c1ccccc1 | 22.9 | 12 | 0 | >300 | Non-toxic | – | – | – | – | – | –
16 | CCOC(=O)C(C(=O)OCC)N1C(C)=C(C(=O)OC)C(/C=C/c2ccc([N+](=O)[O-])cc2)C(C(=O)OC)=C1C | 52.1 | 7 | 0 | >300 | Non-toxic | – | – | – | – | – | –
17 | CN1C(=O)CN=C(c2ccccc2)c2cc(Cl)ccc21 [DIAZEPAM] | – | – | – | – | – | – | – | – | – | 66.6 | 266
